# Measurements taken from ChEMBL document CHEMBL3797076, “5-HT2 receptor affinity, docking studies and pharmacological evaluation of a series of 1,3-disubstituted thiourea derivatives” (Eur J Med Chem, 2016).
# The source made the active and inactive calls. The calls are words filed in the database; no cut-off is given here.
# System: Mus musculus
# Test: Antinociceptive activity in Albino Swiss mouse assessed as inhibition of acetic acid-induced writhing response at 0.05 ED50, ip administered 60 mins prior to test measured for 10 mins in presence of opioid receptor antagonist naloxone
# Format: functional, organism-based
# Settings: not given
row,SMILES,inhibition
1,CC(NC(=S)Nc1ccc(Cl)c([N+](=O)[O-])c1)c1ccccc1 (configuration not stated),Active
2,FC(F)(F)c1cccc(NC(S)=NCc2ccccc2)c1,Active
3,FC(F)(F)c1cccc(NC(=S)NCCc2ccccc2)c1,Active

# System: Mus musculus
# Test: Antinociceptive activity in Albino Swiss mouse assessed as inhibition of acetic acid-induced writhing response at 0.1 ED50, ip administered 60 mins prior to test measured for 10 mins
# Format: functional, organism-based
# Settings: not given
# How it was run: (§1)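 Male Albino Swiss mice, i.p. dosing in 0.5% methylcellulose 60 min beforehand; 0.6% acetic acid injected i.p., writhing episodes counted for 10 min beginning 5 min after acid. Mean ± SEM; one-way ANOVA with Dunnett's test vs control.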
row,SMILES,inhibition
1,CC(NC(=S)Nc1ccc(Cl)c([N+](=O)[O-])c1)c1ccccc1 (configuration not stated),Active
2,FC(F)(F)c1cccc(NC(S)=NCc2ccccc2)c1,Active
3,FC(F)(F)c1cccc(NC(=S)NCCc2ccccc2)c1,Active

# System: Mus musculus
# Test: Neurotoxicity in Albino Swiss mouse assessed as induction of myorelaxation at 0.0125 to 0.1 ED50, ip after 60 mins by chimney test
# Format: toxicity, organism-based
# Settings: in vivo, 1 h
row,SMILES,Activity
1,CC(NC(=S)Nc1ccc(Cl)c([N+](=O)[O-])c1)c1ccccc1 (configuration not stated),Non-toxic
2,FC(F)(F)c1cccc(NC(S)=NCc2ccccc2)c1,Non-toxic
3,FC(F)(F)c1cccc(NC(=S)NCCc2ccccc2)c1,Non-toxic

# System: Mus musculus
# Test: Toxicity in ip dosed Albino Swiss mouse assessed as loss of righting reflex administered 60 mins before test measured up to 48 hrs
# Format: organism-based
# Settings: in vivo
# How it was run: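 Acute toxicity in male Albino Swiss mice by Litchfield-Wilcoxon method: ED50 for loss of righting reflex after i.p. dosing, observed at 15, 30, 60, 180 min and 24, 48 h.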
row,SMILES,ED50
1,CC(NC(=S)Nc1ccc(Cl)c([N+](=O)[O-])c1)c1ccccc1 (configuration not stated),1031.3 mg/kg
2,FC(F)(F)c1cccc(NC(S)=NCc2ccccc2)c1,731.3 mg/kg
3,FC(F)(F)c1cccc(NC(=S)NCCc2ccccc2)c1,709.6 mg/kg

# System: Mus musculus
# Test: Neurotoxicity in Albino Swiss mouse assessed as impairment in motor coordination at 0.0125 to 0.1 ED50, ip after 60 mins by chimney test
# Format: toxicity, organism-based
# Settings: in vivo, 1 h
row,SMILES,Activity
1,CC(NC(=S)Nc1ccc(Cl)c([N+](=O)[O-])c1)c1ccccc1 (configuration not stated),Non-toxic
2,FC(F)(F)c1cccc(NC(S)=NCc2ccccc2)c1,Non-toxic
3,FC(F)(F)c1cccc(NC(=S)NCCc2ccccc2)c1,Non-toxic

# System: Mus musculus
# Test: Protection against pentetrazol-induced mortality in Albino Swiss mouse at 0.1 ED50, ip administered 60 mins prior to test relative to untreated control
# Format: functional
# Settings: not given
# How it was run: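 Male Albino Swiss mice (18–30 g). Compound given i.p. as suspension in 0.5% methylcellulose (10 mL/kg), 60 min before test; controls got vehicle. Dose expressed as fraction of ED50 (loss of righting reflex within 48 h). Convulsions induced by pentylenetetrazole 110 mg/kg s.c.; dead animals counted per group (n=10; control n=16). Significance vs control by Fisher's exact test.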
row,SMILES,Activity
1,FC(F)(F)c1cccc(NC(S)=NCc2ccccc2)c1,Active
2,FC(F)(F)c1cccc(NC(=S)NCCc2ccccc2)c1,48.33%

# System: Mus musculus
# Test: Anticonvulsant activity in Albino Swiss mouse assessed as protection against pentetrazol-induced tonic seizure at 0.1 ED50, ip administered 60 mins prior to test relative to untreated control
# Format: functional
# Settings: not given
# How it was run: (§2)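 Male Albino Swiss mice (18-30 g); compound given i.p. as suspension in 0.5% methylcellulose 60 min before test; pentylenetetrazole 110 mg/kg s.c. Scored as number of mice with clonic seizures, tonic convulsions and deaths per animals tested; Fisher's exact test vs solvent control.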
row,SMILES,Activity
1,FC(F)(F)c1cccc(NC(S)=NCc2ccccc2)c1,46.66%
2,FC(F)(F)c1cccc(NC(=S)NCCc2ccccc2)c1,46.66%

# System: Mus musculus
# Test: Inhibition of (+/-)DOI-induced head twitch response in ip dosed Albino Swiss mouse administered 60 mins before (+/-)DOI injection measured for 20 mins
# Format: functional, organism-based
# Settings: not given
# How it was run: (§3)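 Male Albino Swiss mice; compounds suspended in 0.5% methylcellulose, injected i.p. 60 min before (±)DOI 2.5 mg/kg i.p.; head twitches counted over 20 min. Mean ± SEM, percent reduction versus DOI-treated group; one-way ANOVA with Bonferroni post hoc test.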
row,SMILES,inhibition
1,FC(F)(F)c1cccc(NC(S)=NCc2ccccc2)c1,Dose-dependent effect

# System: Mus musculus
# Test: Toxicity in Albino Swiss mouse assessed as inhibition of spontaneous locomotor activity at 0.1 ED50, ip administered 60 mins before test measured for 30 mins by photoresistor actometer analysis
# Format: organism-based
# Settings: in vivo, 0.5 h
# How it was run: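 Spontaneous locomotion of single male Albino Swiss mice recorded in two-beam photoresistor actometers as beam crossings for 30 min, beginning 60 min after i.p. compound (suspension in 0.5% methylcellulose).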
row,SMILES,Activity
1,CC(NC(=S)Nc1ccc(Cl)c([N+](=O)[O-])c1)c1ccccc1 (configuration not stated),Non-toxic
2,FC(F)(F)c1cccc(NC(S)=NCc2ccccc2)c1,Non-toxic
3,FC(F)(F)c1cccc(NC(=S)NCCc2ccccc2)c1,Non-toxic

# System: Mus musculus
# Test: Inhibition of 5-HTP-induced head twitch response in Albino Swiss mouse at 0.1 ED50, ip administered 60 mins before 5-HTP injection relative to untreated control
# Format: functional
# Settings: not given
# How it was run: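 Male Albino Swiss mice given compound i.p. (0.1 ED50, 0.5% methylcellulose) 60 min before the test; L-5-HTP 230 mg/kg i.p. injected immediately before. Head twitches counted; mean ± SEM, Dunnett's test vs control.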
SMILES,inhibition (INH),inhibition
CC(NC(=S)Nc1ccc(Cl)c([N+](=O)[O-])c1)c1ccccc1 (configuration not stated),89%,–
FC(F)(F)c1cccc(NC(S)=NCc2ccccc2)c1,73.3%,–
FC(F)(F)c1cccc(NC(=S)NCCc2ccccc2)c1,–,inactive

# System: Mus musculus
# Test: Neurotoxicity in Albino Swiss mouse assessed as impairment in motor coordination at 0.0125 to 0.1 ED50, ip after 60 mins by rotarod test
# Format: toxicity, organism-based
# Settings: in vivo, 1 h
row,SMILES,Activity
1,CC(NC(=S)Nc1ccc(Cl)c([N+](=O)[O-])c1)c1ccccc1 (configuration not stated),Non-toxic
2,FC(F)(F)c1cccc(NC(S)=NCc2ccccc2)c1,Non-toxic
3,FC(F)(F)c1cccc(NC(=S)NCCc2ccccc2)c1,Non-toxic

# System: Mus musculus
# Test: Inhibition of (+/-)DOI-induced head twitch response in Albino Swiss mouse at 36.55 mg/kg, ip administered 60 mins before (+/-)DOI injection measured for 20 mins relative to untreated control
# Format: functional
# Settings: not given
# How it was run: as §3
row,SMILES,inhibition in vivo at 36.55 mg/kg
1,FC(F)(F)c1cccc(NC(S)=NCc2ccccc2)c1,69.4%

# System: Mus musculus
# Test: Decrease in body temperature in Albino Swiss mouse at 0.1 ED50, ip administered 60 mins before test measured 30 to 120 mins post dose
# Format: functional, organism-based
# Settings: not given
# How it was run: (§4)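 Normothermic male Albino Swiss mice; rectal temperature by thermistor thermometer. Baseline taken as mean of readings at 60 and 30 min before dosing; i.p. dose (0.1 ED50, 0.5% methylcellulose vehicle) then readings at 30, 60, 90, 120 min (to 180 min for some). Change = final minus initial; Bonferroni post hoc test.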
row,SMILES,Activity
1,CC(NC(=S)Nc1ccc(Cl)c([N+](=O)[O-])c1)c1ccccc1 (configuration not stated),Active

# Biological target: 5-hydroxytryptamine receptor 2A (Rattus norvegicus, UniProt P14842)
# Test: Displacement of [3H]ketanserin from 5HT2A receptor in Sprague-Dawley rat brain cortex incubated for 15 mins
# Settings: not given
# How it was run: (§5)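 Rat frontal cortex homogenized in 50 mM Tris-HCl, 0.5 mM EDTA, 10 mM MgCl2, pH 7.4, washed, resuspended with 0.1% ascorbate and pargyline. Triplicates: 5-HT2A used 0.4 nM [3H]ketanserin, cinanserin for nonspecific binding; 5-HT2C used 1 nM [3H]mesulergine, mianserin nonspecific, 100 nM spiperone added. 15 min at 37 C, glass-fiber filtration.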
# 5-hydroxytryptamine receptor 2A, sequence (P14842 whole entry): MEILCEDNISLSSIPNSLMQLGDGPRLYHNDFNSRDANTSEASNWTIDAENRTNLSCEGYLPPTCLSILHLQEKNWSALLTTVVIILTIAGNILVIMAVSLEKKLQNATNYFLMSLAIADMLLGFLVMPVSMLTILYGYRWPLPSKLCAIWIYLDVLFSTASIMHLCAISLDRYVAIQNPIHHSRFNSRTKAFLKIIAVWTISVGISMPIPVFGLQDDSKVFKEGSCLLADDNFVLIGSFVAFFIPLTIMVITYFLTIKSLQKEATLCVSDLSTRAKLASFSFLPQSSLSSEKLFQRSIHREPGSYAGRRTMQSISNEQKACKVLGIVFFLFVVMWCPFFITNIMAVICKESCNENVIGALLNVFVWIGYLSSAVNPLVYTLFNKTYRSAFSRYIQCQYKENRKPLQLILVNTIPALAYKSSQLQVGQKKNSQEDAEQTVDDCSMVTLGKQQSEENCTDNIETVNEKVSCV
row,SMILES,Ki
1,CC(NC(=S)Nc1ccc(Cl)c([N+](=O)[O-])c1)c1ccccc1 (configuration not stated),> 10 µM
2,FC(F)(F)c1cccc(NC(S)=NCc2ccccc2)c1,0.0006 µM
3,FC(F)(F)c1cccc(NC(=S)NCCc2ccccc2)c1,> 10 µM

# System: Mus musculus
# Test: Antinociceptive activity in Albino Swiss mouse assessed as inhibition of acetic acid-induced writhing response at 0.025 to 0.05 ED50, ip administered 60 mins prior to test measured for 10 mins
# Format: functional, organism-based
# Settings: not given
# How it was run: as §1
row,SMILES,inhibition
1,CC(NC(=S)Nc1ccc(Cl)c([N+](=O)[O-])c1)c1ccccc1 (configuration not stated),Active
2,FC(F)(F)c1cccc(NC(S)=NCc2ccccc2)c1,Active
3,FC(F)(F)c1cccc(NC(=S)NCCc2ccccc2)c1,Active

# System: Mus musculus
# Test: Neurotoxicity in Albino Swiss mouse assessed as induction of myorelaxation at 0.0125 to 0.1 ED50, ip after 60 mins by rotarod test
# Format: toxicity, organism-based
# Settings: in vivo, 1 h
row,SMILES,Activity
1,CC(NC(=S)Nc1ccc(Cl)c([N+](=O)[O-])c1)c1ccccc1 (configuration not stated),Non-toxic
2,FC(F)(F)c1cccc(NC(S)=NCc2ccccc2)c1,Non-toxic
3,FC(F)(F)c1cccc(NC(=S)NCCc2ccccc2)c1,Non-toxic

# Biological target: T1, 5-hydroxytryptamine receptor 2C (Rattus norvegicus, UniProt P08909)
# T1 sequence (P08909 whole entry): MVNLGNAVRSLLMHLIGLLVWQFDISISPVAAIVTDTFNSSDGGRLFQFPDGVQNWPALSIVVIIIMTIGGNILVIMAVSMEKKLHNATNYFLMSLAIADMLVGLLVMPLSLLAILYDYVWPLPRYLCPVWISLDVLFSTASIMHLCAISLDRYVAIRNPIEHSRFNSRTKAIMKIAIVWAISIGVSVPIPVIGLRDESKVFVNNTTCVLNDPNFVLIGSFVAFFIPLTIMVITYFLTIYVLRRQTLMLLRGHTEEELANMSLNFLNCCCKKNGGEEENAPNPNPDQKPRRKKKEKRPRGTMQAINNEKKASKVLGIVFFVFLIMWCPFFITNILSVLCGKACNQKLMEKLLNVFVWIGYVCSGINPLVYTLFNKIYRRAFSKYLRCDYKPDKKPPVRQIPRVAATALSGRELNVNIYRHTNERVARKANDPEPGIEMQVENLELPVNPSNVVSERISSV
# Test: Displacement of [3H]mesulergine from 5HT2C receptor in Sprague-Dawley rat brain cortex incubated for 15 mins
# Settings: not given
# How it was run: as §5
row,SMILES,Ki
1,CC(NC(=S)Nc1ccc(Cl)c([N+](=O)[O-])c1)c1ccccc1 (configuration not stated),> 10 µM
2,FC(F)(F)c1cccc(NC(S)=NCc2ccccc2)c1,> 10 µM
3,FC(F)(F)c1cccc(NC(=S)NCCc2ccccc2)c1,> 10 µM

# System: Mus musculus
# Test: Anticonvulsant activity in Albino Swiss mouse assessed as protection against pentetrazol-induced clonic seizure at 0.05 ED50, ip administered 60 mins prior to test relative to untreated control
# Format: functional, organism-based
# Settings: not given
# How it was run: as §2
row,SMILES,Activity
1,FC(F)(F)c1cccc(NC(=S)NCCc2ccccc2)c1,inactive

# System: Mus musculus
# Test: Inhibition of (+/-)DOI-induced head twitch response in Albino Swiss mouse at 73.1 mg/kg, ip administered 60 mins before (+/-)DOI injection measured for 20 mins relative to untreated control
# Format: functional
# Settings: not given
# How it was run: as §3
row,SMILES,inhibition in vivo at 73.1 mg/kg
1,FC(F)(F)c1cccc(NC(S)=NCc2ccccc2)c1,72.2%

# System: Mus musculus
# Test: Inhibition of amphetamine-induced hyperlocomotion in Albino Swiss mouse at 0.1 ED50, ip administered 60 mins prior to test measured for 30 mins by photoresistor actometer analysis
# Format: functional
# Settings: not given
# How it was run: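 Single male Albino Swiss mice; compound i.p. 60 min and amphetamine 5 mg/kg s.c. 30 min before test. Photoresistor actometers (circular cage, two light beams) counted beam crossings over 30 min; mean ± SEM, Dunnett's test vs control.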
SMILES,inhibition,inhibition (INH)
CC(NC(=S)Nc1ccc(Cl)c([N+](=O)[O-])c1)c1ccccc1 (configuration not stated),inactive,–
FC(F)(F)c1cccc(NC(S)=NCc2ccccc2)c1,Active,–
FC(F)(F)c1cccc(NC(=S)NCCc2ccccc2)c1,–,42.48%

# System: Mus musculus
# Test: Anticonvulsant activity in Albino Swiss mouse assessed as protection against pentetrazol-induced clonic seizure at 0.1 ED50, ip administered 60 mins prior to test relative to untreated control
# Format: functional
# Settings: not given
# How it was run: as §2
row,SMILES,Activity
1,CC(NC(=S)Nc1ccc(Cl)c([N+](=O)[O-])c1)c1ccccc1 (configuration not stated),inactive
2,FC(F)(F)c1cccc(NC(S)=NCc2ccccc2)c1,40%

# System: Mus musculus
# Test: Effect on body temperature in Albino Swiss mouse at 0.1 ED50, ip administered 60 mins before test measured 30 to 180 mins post dose
# Format: functional, organism-based
# Settings: not given
# How it was run: as §4
row,SMILES,Activity
1,FC(F)(F)c1cccc(NC(S)=NCc2ccccc2)c1,inactive
2,FC(F)(F)c1cccc(NC(=S)NCCc2ccccc2)c1,inactive
